From ChEMBL document CHEMBL2311298, “2H-chromene derivatives bearing thiazolidine-2,4-dione, rhodanine or hydantoin moieties as potential anticancer agents” (Eur J Med Chem, 2013) come the findings set out here.

One experiment deals with NIH3T3. As to the kind of experiment: Anticancer activity against mouse NIH/3T3 cells assessed as cell viability after 72 hrs by MTT reduction assay. The class given is cell-based. To be noted: NIH3T3, 72 h. The essentials:
(§1)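 Cells grown in RPMI 1640 with 10% FBS, 100 units/ml penicillin-G and streptomycin, 37 °C, 5% CO2. A549, MCF-7 and NIH/3T3 grown as monolayers, K562 and MOLT-4 in suspension. Seeding densities (cells/ml): A549 40,000, K562 40,000, MCF-7 30,000, MOLT-4 40,000, NIH/3T3 50,000. Overnight at 37 °C, then 3-4 concentrations added.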

The next experiment deals with A549. As to the kind of experiment: Anticancer activity against human A549 cells assessed as cell viability after 72 hrs by MTT reduction assay. Particulars: A549, 72 h. It is filed as functional, cell-based. The essentials: as §1
In experiment [1] the test system is MOLT-4. As to the kind of experiment: Anticancer activity against human MOLT4 cells assessed as cell viability after 72 hrs by MTT reduction assay. It is filed as functional, cell-based. To be noted: MOLT-4, 72 h. Put shortly: as §1
Experiment [2] relates to MOLT-4. As to the kind of experiment: Anticancer activity against human MOLT4 cells assessed as cell viability at 50 uM after 72 hrs by trypan blue exclusion assay. The class given is functional. To be noted: MOLT-4, 72 h, read-out: Activity. Put shortly: (§2)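 MOLT-4 cells in RPMI 1640 with 10% FBS, grown in suspension at 37 °C, 5% CO2. Cells exposed for 72 h as in the MTT assay, with each compound at a single concentration. Suspension mixed 1:1 with trypan blue. Clear (viable) and blue cells counted on a hemocytometer. Percent viable cells expressed relative to control wells.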

The next experiment concerns MCF7. As to the kind of experiment: Anticancer activity against human MCF7 cells assessed as cell viability after 72 hrs by MTT reduction assay. It is filed as functional, cell-based. Particulars: MCF7, 72 h. Put shortly: as §1
The subject of another experiment is K562. Put plainly: Anticancer activity against human K562 cells assessed as cell viability after 72 hrs by MTT reduction assay. It is filed as functional, cell-based. To be noted: K562, 72 h. Put shortly: as §1
For experiment [3], the system named is MOLT-4. Put plainly: Anticancer activity against human MOLT4 cells assessed as cell viability at 40 uM after 72 hrs by trypan blue exclusion assay. It is filed as functional. To be noted: MOLT-4, 72 h, read-out: Activity. The essentials:
as §2

Experiment [4] deals with MOLT-4. Put plainly: Anticancer activity against human MOLT4 cells assessed as cell viability at 75 uM after 72 hrs by trypan blue exclusion assay. It is filed as functional. To be noted: MOLT-4, 72 h, read-out: Activity. Put shortly: as §2
Experiment [5] concerns MOLT-4. As to the kind of experiment: Anticancer activity against human MOLT4 cells assessed as cell viability at 10 uM after 72 hrs by trypan blue exclusion assay. Particulars: MOLT-4, 72 h, read-out: Activity. The class given is functional. The essentials: as §2
In experiment [6] the test system is MOLT-4. Put plainly: Anticancer activity against human MOLT4 cells assessed as cell viability at 100 uM after 72 hrs by trypan blue exclusion assay. It is filed as functional. Particulars: MOLT-4, 72 h, read-out: Activity. Put shortly:
as §2

In experiment [7] the test system is MOLT-4. As to the kind of experiment: Anticancer activity against human MOLT4 cells assessed as cell viability at 20 uM after 72 hrs by trypan blue exclusion assay. It is filed as functional. To be noted: MOLT-4, 72 h, read-out: Activity. Put shortly:
as §2

The test system of experiment [8] is MOLT-4. Put plainly: Anticancer activity against human MOLT4 cells assessed as cell viability at 65 uM after 72 hrs by trypan blue exclusion assay. It is filed as functional. Particulars: MOLT-4, 72 h, read-out: Activity. The essentials: as §2
Experiment [9] relates to MOLT-4. As to the kind of experiment: Anticancer activity against human MOLT4 cells assessed as cell viability at 25 uM after 72 hrs by trypan blue exclusion assay. It is filed as functional. Particulars: MOLT-4, 72 h, read-out: Activity. Put shortly: as §2

Where only a bound is given, the exact number is not on record here.

Turning to `O=C1NC(=S)S/C1=C\C1=Cc2ccccc2OC1`, the concentration for half-maximal inhibition (IC50) in the experiment on NIH3T3 was 72.4 µM; with A549 it was 73.1 µM; in the experiment with MOLT-4 [1], 52 µM; with MCF7 it was 68.7 µM; in the experiment with K562 it was 55.3 µM. The viability at 50 µM with MOLT-4 [2] is 49.3%.

Take `O=C(O)CN1C(=O)/C(=C/C2=Cc3ccccc3OC2)SC1=S`: the IC50 with A549, in the experiment with MOLT-4 [1], in the experiment on MCF7 and with K562 was above 100 µM each time.

Consider `CCN1C(=O)S/C(=C\C2=Cc3ccccc3OC2)C1=O`, for which the IC50 in the experiment on A549, in the experiment on MOLT-4 [1], with MCF7 and with K562 was above 200 µM each time.

Regarding `O=C1NC(=O)/C(=C/C2=Cc3cc(Br)ccc3OC2)S1`, the half-inhibitory concentration (IC50) is 56.5 µM in the experiment on NIH3T3; 79.5 µM in the experiment with A549; 54.7 µM with MOLT-4 [1]; 57.9 µM in the experiment with MCF7; 49.8 µM with K562. In addition, the viability at 50 µM in the experiment with MOLT-4 [2] came out at 52.7%.

Turning to `O=C1NC(=S)S/C1=C\C1=Cc2cc(Br)ccc2OC1`, the half-maximal inhibitory concentration (IC50) is 27.8 µM with NIH3T3; 51 µM with A549; 38.2 µM with MOLT-4 [1]; 40.4 µM in the experiment with MCF7; 33.7 µM with K562. In addition, in the experiment with MOLT-4 [3], the viability at 40 µM worked out at 46.7%.

Regarding `O=C1NC(=O)/C(=C/C2=Cc3cc(Br)ccc3OC2)N1`, the concentration for half-maximal inhibition (IC50) in the experiment on NIH3T3 was 35.9 µM; in the experiment with A549, 19.3 µM; in the experiment with MOLT-4 [1], 77.5 µM; in the experiment with MCF7, 51 µM; in the experiment on K562 it was 79.3 µM. In the experiment with MOLT-4 [4], the viability at 75 µM amounted to 60.1%.

For `O=C(O)CN1C(=O)/C(=C/C2=Cc3cc(Br)ccc3OC2)SC1=S`, the IC50 in the experiment on A549, in the experiment on MOLT-4 [1], in the experiment with MCF7 and with K562 was above 25 µM throughout.

With `CCN1C(=O)S/C(=C\C2=Cc3cccc(OC)c3OC2)C1=O`, the IC50 is 75 µM in the experiment with NIH3T3; above 200 µM in the experiment on A549; 13.2 µM in the experiment with MOLT-4 [1]; 89.1 µM in the experiment with MCF7; 90.4 µM in the experiment on K562. Moreover, the viability at 10 µM in the experiment on MOLT-4 [5] was 53.2%.

Turning to `COc1cccc2c1OCC(/C=C1\SC(=S)N(CC(=O)O)C1=O)=C2`, the IC50 in the experiment on A549, in the experiment with MOLT-4 [1], in the experiment with MCF7 and in the experiment with K562 was above 200 µM in each case.

On to `CN1C(=N)NC(=O)/C1=C/C1=Cc2ccccc2OC1`, for which the IC50 is 106 µM in the experiment on NIH3T3; 89.4 µM with A549; 72 µM in the experiment with MOLT-4 [1]; 149 µM in the experiment with MCF7; 96.5 µM in the experiment on K562. Besides, the viability at 75 µM in the experiment with MOLT-4 [4] was 49.5%.

As to `CN1C(=O)S/C(=C\C2=Cc3ccccc3OC2)C1=O`, the 50% inhibitory concentration (IC50) in the experiment on A549, in the experiment with MOLT-4 [1], in the experiment with MCF7 and in the experiment on K562 was above 100 µM each time.

Turning to `O=C1NC(=O)/C(=C/C2=Cc3ccccc3OC2)S1`, the half-inhibitory concentration (IC50) was above 200 µM in the experiment on NIH3T3; 192 µM in the experiment with A549; 101 µM in the experiment on MOLT-4 [1]; 99.4 µM in the experiment on MCF7; 98.9 µM in the experiment on K562. In the experiment on MOLT-4 [6], the viability at 100 µM turned out to be 53.4%.

On to `O=C1NC(=O)/C(=C/C2=Cc3ccccc3OC2)N1`, for which the half-maximal inhibitory concentration (IC50) with NIH3T3 was found to be 180 µM; in the experiment with A549, 29.7 µM; in the experiment with MOLT-4 [1] it was 21.3 µM; in the experiment on MCF7 it was 8.1 µM; with K562, 55.7 µM. Besides, in the experiment on MOLT-4 [7], the viability at 20 µM amounted to 53.3%.

On to `CC1Oc2ccc(Br)cc2C=C1/C=C1\SC(=O)NC1=O` (racemic), for which the half-maximal inhibitory concentration (IC50) in the experiment on NIH3T3 was 56.2 µM; with A549, 65.5 µM; in the experiment with MOLT-4 [1], 64.5 µM; with MCF7 it was 67.6 µM; in the experiment with K562 it was 77 µM. Besides, in the experiment with MOLT-4 [8], the viability at 65 µM is 53.3%.

Consider `CC1Oc2ccc(Br)cc2C=C1/C=C1\SC(=S)NC1=O` (racemic), for which the IC50 with NIH3T3 worked out at 28.7 µM; with A549, 47.5 µM; in the experiment on MOLT-4 [1] it was 20.5 µM; with MCF7, 19.9 µM; in the experiment with K562 it was 31.6 µM. Also, in the experiment on MOLT-4 [7], the viability at 20 µM came to 53.1%.

Regarding `CC1Oc2ccc(Br)cc2C=C1/C=C1/C(=O)NC(=N)N1C` (racemic), the IC50 with NIH3T3 stood at 87.7 µM; with A549, 121 µM; in the experiment with MOLT-4 [1], 56.6 µM; in the experiment with MCF7 it was 84.8 µM; in the experiment on K562, 51.8 µM. Also, the viability at 50 µM with MOLT-4 [2] amounted to 54.3%.

On to `CC1Oc2ccc(Br)cc2C=C1/C=C1\NC(=O)NC1=O` (racemic), for which the viability at 25 µM in the experiment with MOLT-4 [9] was found to be 41.3%. The IC50 turned out to be 25.2 µM with NIH3T3; 17.5 µM with A549; 24.8 µM with MOLT-4 [1]; 15.3 µM in the experiment on MCF7; 10.6 µM in the experiment on K562.

As to `CC1Oc2ccc(Br)cc2C=C1/C=C1\SC(=O)N(C)C1=O` (racemic), the IC50 in the experiment with A549, in the experiment with MOLT-4 [1], in the experiment with MCF7 and in the experiment on K562 was above 50 µM in each case.

Turning to `CCN1C(=O)S/C(=C\C2=Cc3cc(Br)ccc3OC2C)C1=O` (racemic), the half-maximal inhibitory concentration (IC50) with A549, in the experiment with MOLT-4 [1], in the experiment on MCF7 and in the experiment with K562 was above 100 µM throughout.

Turning to `CC1Oc2ccc(Br)cc2C=C1/C=C1\SC(=S)N(CC(=O)O)C1=O` (racemic), the concentration for half-maximal inhibition (IC50) in the experiment on A549, with MOLT-4 [1], with MCF7 and in the experiment on K562 was above 50 µM each time.
